Measurements: ChEMBL document CHEMBL4732136, “Synthesis, Tumor Specificity, and Photosensitizing Efficacy of Erlotinib-Conjugated Chlorins and Bacteriochlorins: Identification of a Highly Effective Candidate for Photodynamic Therapy of Cancer” (J Med Chem, 2021)

Key:
[1] = Drug uptake in human CFSE-stained HN-121 cells assessed as increase in drug retention at 1.6 uM in medium with 10% FBS followed by 48 hrs chase period by inverted fluorescence microscopic analysis; assay type: ADME, cell-based; details: hn-121, 48 h
UMUC3 = experiment: Photosensitizing activity in human UMUC3 cells assessed as reduction in cell viability pretreated with compound for 24 hrs followed by light irradiation at 1 J/cm2 and measured after 48 hrs by MTT assay; assay type: functional, cell-based; details: UMUC3, light or radiation study
Method in brief: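 Cells plated 0.01x10⁶ to 0.05x10⁶ cells/ml and allowed to adhere 24 h before photosensitizer was added, top dose 1600 nM with 2-fold serial dilutions. Plates received no light (0 J/cm²) or 1 J/cm² at 565 mW, 15 cm spot. After 48 h, MTT added for 3 h, formazan solubilized in DMSO and read at 570 nm; IC₅₀ fitted from dose-response.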

FaDu = experiment: Photosensitizing activity in human FaDu cells assessed as reduction in cell viability pretreated with compound for 24 hrs followed by light irradiation at 1 J/cm2 and measured after 48 hrs by MTT assay; assay type: functional, cell-based; details: light or radiation study
Method in brief: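 Cells seeded at 0.01–0.05 x 10⁶ cells/ml; PS added 24 h after plating, top dose 1600 nM with 2-fold serial dilutions. Plates given 0 or 1 J/cm² light. MTT added 48 h later, formazan dissolved in DMSO, absorbance at 570 nm; IC50 from curve fitting.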

[2] = Drug uptake in tumor of SCID mouse xenografted with human UMUC3 cells at 0.47 micromol/kg, iv pretreated with compound followed by light irradiation at a dose of 135 J/cm2 and 75 mW/cm2 measured after 2 to 24 hrs by IVIS analysis; assay type: ADME, organism-based, Neoplasm; details: in vivo, time 2-24 hrs, dose 0.47 µmol/kg
Method in brief: (§1)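 Female SCID mice with UMUC3 flank/shoulder tumors, 3 per group. PS in 1% Tween80/5% dextrose given iv at 0.47, 0.25 or 0.125 μmol/kg. Whole-body fluorescence imaging by IVIS at several times after injection; average radiant efficiency measured in tumor, liver and skin.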

[3] = Drug uptake in liver of SCID mouse xenografted with human UMUC3 cells at 0.47 micromol/kg, iv pretreated with compound followed by light irradiation at a dose of 135 J/cm2 and 75 mW/cm2 measured after 2 to 24 hrs by IVIS analysis; assay type: ADME, organism-based; details: in vivo, time 2-24 hrs, dose 0.47 µmol/kg; method in brief: as §1
[4] = Drug uptake in skin of SCID mouse xenografted with human UMUC3 cells at 0.47 micromol/kg, iv pretreated with compound followed by light irradiation at a dose of 135 J/cm2 and 75 mW/cm2 measured after 2 to 24 hrs by IVIS analysis; assay type: ADME, organism-based, Skin of body; details: in vivo, time 2-24 hrs, dose 0.47 µmol/kg; method in brief: as §1
[5] = Drug uptake in human FaDu clone 49 cells assessed as increase in drug retention at 1.6 uM in RPMI medium with 10% FBS followed by 48 hrs chase period by inverted fluorescence microscopic analysis
[6] = Drug uptake in human HNT1 cells at 3.2 uM incubated for 30 mins in serum free medium followed by […] in compound-free medium by inverted fluorescence microscopic analysis; assay type: ADME, cell-based; details: hnt1, 0.5 h
Method in brief: (§2)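 Confluent HNT1 cultures (passage 116) given 3.2 μM PS for 30 min in serum-free medium, then 5 h in serum-containing medium with PS, then 15 h chase in serum medium without PS. Fluorescence recorded at 100X with varied camera exposures and quantified digitally; pixel signal normalized to time and cell number.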

[7] = Drug uptake in human HNT1 cells at 3.2 uM incubated for 30 mins in DMEM media with 10% FBS followed by […] in compound-free medium by inverted fluorescence microscopic analysis; assay type: ADME, cell-based; details: hnt1, 0.5 h, in the assay text read “in serum-free medium” for “in DMEM media with 10% FBS”; method in brief: as §2
[8] = Drug uptake in human HN-143 cells assessed as increase in drug retention retention at 3 uM in medium with 10% FBS incubated for 5 hrs followed by 40 hrs chase period by inverted fluorescence microscopic analysis; assay type: ADME, cell-based; details: hn-143, 5 h
Method in brief: (§3)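 Five-day co-cultures of HN-143 tumor epithelial cells and HN-166 tumor fibroblasts, both primary head & neck tumor cultures grown on collagen-1 under selective media. PS in 10% FBS medium for 5 h, then 40 h chase without PS. Phase-contrast and fluorescence images taken at 100X with 500 ms exposure; signal normalized to recording time and cell number.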

[9] = Drug uptake in human HN-166 cells assessed as increase in drug retention retention at 3 uM in medium with 10% FBS incubated for 5 hrs followed by 40 hrs chase period by inverted fluorescence microscopic analysis; assay type: ADME, cell-based; details: hn-166, 5 h; method in brief: as §3

Compound	Drug uptake [1]	IC50 (UMUC3) [nM]	IC50 (FaDu) [nM]	Drug uptake [5]	other results
CCC1=C(C)c2cc3[nH]c(cc4nc(c5c6[nH]c(cc1n2)c(C)c6C(=O)C5)[C@@H](CCC(=O)OC)[C@@H]4C)c(C)c3COCc1cccc(C#Cc2cccc(Nc3ncnc4cc(OCCOC)c(OCCOC)cc34)c2)c1	Not Active	76.3	23.3	Not Active	Drug uptake [2]: Not Active; Drug uptake [3]: Active; Drug uptake [4]: Active
CCCCCCOC(C)c1c(C)c2cc3nc(c4c5[nH]c(cc6nc(cc1[nH]2)C(C)=C6CC)c(C)c5C(=O)C4)[C@@H](CCC(=O)NC(CCC(=O)NCc1cccc(C#Cc2cccc(Nc4ncnc5cc(OCCOC)c(OCCOC)cc45)c2)c1)(CCC(=O)NCc1cccc(C#Cc2cccc(Nc4ncnc5cc(OCCOC)c(OCCOC)cc45)c2)c1)CCC(=O)NCc1cccc(C#Cc2cccc(Nc4ncnc5cc(OCCOC)c(OCCOC)cc45)c2)c1)[C@@H]3C (some centres undefined)	Not Active	–	–	Not Active	–
CCC1=C(C)c2cc3[nH]c(cc4nc(c5c6[nH]c(cc1n2)c(C)c6C(=O)C5)[C@@H](CCC(=O)O)[C@@H]4C)c(C)c3C(C)OCc1ccc(C#Cc2cccc(Nc3ncnc4cc(OCCOC)c(OCCOC)cc34)c2)cc1 (some centres undefined)	Active	34.4	59.6	Active	–
CCC1c2cc3[nH]c4c(c5nc(cc6[nH]c(cc(n2)C1C)c(C(C)OCc1cccc(C#Cc2cccc(Nc7ncnc8cc(OCCOC)c(OCCOC)cc78)c2)c1)c6C)[C@@H](C)[C@@H]5CCC(=O)O)CC(=O)c4c3C (some centres undefined)	Not Active	8.9	–	Not Active	–
CCC1=C(C)c2cc3[nH]c(cc4nc(c5c6[nH]c(cc1n2)c(C)c6C(=O)C5)[C@@H](CCC(=O)O)[C@@H]4C)c(C)c3C(C)OCc1cccc(C#Cc2cccc(Nc3ncnc4cc(OCCOC)c(OCCOC)cc34)c2)c1 (some centres undefined)	–	54.8	31.8	–	Drug uptake [6]: Active; Drug uptake [7]: Active; Drug uptake [2]: Not Active
CCCCCCOC(C)c1c(C)c2cc3nc(c4c5[nH]c(cc6nc(cc1[nH]2)C(C)=C6CC)c(C)c5C(=O)C4)[C@@H](CCC(=O)NCc1cccc(I)c1)[C@@H]3C (some centres undefined)	–	187	520	–	–
CCCCCCOC(C)c1c(C)c2cc3nc(c4c5[nH]c(cc6nc(cc1[nH]2)C(C)=C6CC)c(C)c5C(=O)C4)[C@@H](CCC(=O)NCc1cccc(C#Cc2cccc(Nc4ncnc5cc(OCCOC)c(OCCOC)cc45)c2)c1)[C@@H]3C (some centres undefined)	Active	43.4	–	Active	Drug uptake [8]: Active; Drug uptake [9]: Active
CCC1c2cc3[nH]c4c(c5nc(cc6[nH]c(cc(n2)C1C)c(C(C)OCc1cccc(C#Cc2cccc(Nc7ncnc8cc(OCCOC)c(OCCOC)cc78)c2)c1)c6C)[C@@H](C)[C@@H]5CCC(=O)OC)CC(=O)c4c3C (some centres undefined)	Not Active	16.8	–	Not Active	–
CCCCCCOC(C)c1c(C)c2cc3nc(c(CC(=O)OC)c4[nH]c(cc5nc(cc1[nH]2)C(C)=C5CC)c(C)c4C(=O)NCc1cccc(C#Cc2cccc(Nc4ncnc5cc(OCCOC)c(OCCOC)cc45)c2)c1)[C@@H](CCC(=O)OC)[C@@H]3C (some centres undefined)	Not Active	3.5	–	Not Active	Drug uptake [8]: Active; Drug uptake [9]: Active
C=Cc1c(C)c2cc3nc(c(CC(=O)OC)c4[nH]c(cc5nc(cc1[nH]2)C(C)=C5CC)c(C)c4C(=O)NCc1cccc(I)c1)[C@@H](CCC(=O)OC)[C@@H]3C	–	28.2	13.8	–	–
CCCCCCOC(C)c1c(C)c2cc3nc(c(CC(=O)OC)c4[nH]c(cc5nc(cc1[nH]2)C(C)=C5CC)c(C)c4C(=O)NCCCOCCOCCOCCCNC(=O)Cc1cccc(C#Cc2cccc(Nc4ncnc5cc(OCCOC)c(OCCOC)cc45)c2)c1)[C@@H](CCC(=O)OC)[C@@H]3C (some centres undefined)	Active	7.5	21.4	Active	Drug uptake [8]: Active; Drug uptake [9]: Active
CCC1=C(C)c2cc3[nH]c(c(C)c3CC)c(-c3ccc(C(=O)NCc4ccc(I)cc4)cc3)c3nc(c4c5[nH]c(cc1n2)c(C)c5C(=O)C4)[C@@H](CCC(=O)OC)[C@@H]3C	Not Active	196	1250	Not Active	–
C=Cc1c(C)c2cc3nc(c(CC(=O)OC)c4[nH]c(cc5nc(cc1[nH]2)C(C)=C5CC)c(C)c4C(=O)NCc1cccc(C#Cc2cccc(Nc4ncnc5cc(OCCOC)c(OCCOC)cc45)c2)c1)[C@@H](CCC(=O)OC)[C@@H]3C	–	39.6	33.4	–	–
C=Cc1c(C)c2cc3nc(c(CC(=O)NCc4cccc(C#Cc5cccc(Nc6ncnc7cc(OCCOC)c(OCCOC)cc67)c5)c4)c4[nH]c(cc5nc(cc1[nH]2)C(C)=C5CC)c(C)c4C(=O)OC)[C@@H](CCC(=O)OC)[C@@H]3C	–	45	166	–	–
C=Cc1c(C)/c2[nH]/c1=C\C1=NC(=C\C3=C(C)C4C(=O)N(Cc5cccc(C#Cc6cccc(Nc7ncnc8cc(OCCOC)c(OCCOC)cc78)c6)c5)C(=O)/C(=C5N=C(\C=2)[C@@H](C)[C@@H]/5CCC(=O)OC)C4N3)/C(CC)=C1C (some centres undefined)	Not Active	–	–	Not Active	–
C=Cc1c(C)c2cc3nc(c(CC(=O)OC)c4[nH]c(cc5nc(cc1[nH]2)C(C)=C5CC)c(C)c4C(=O)NCCNC(=O)COCC(=O)NCCCOCCOCCOCCCNC(=O)Cc1cccc(I)c1)[C@@H](CCC(=O)OC)[C@@H]3C	Not Active	26.4	19.2	Not Active	–
CCCCCCOC(C)c1c(C)c2cc3nc(c(CC(=O)OC)c4[nH]c(cc5nc(cc1[nH]2)C(C)=C5CC)c(C)c4C(=O)NCCCOCCOCCOCCCNC(=O)Cc1cccc(I)c1)[C@@H](CCC(=O)OC)[C@@H]3C (some centres undefined)	–	6.8	15.4	–	–
C=Cc1c(C)c2cc3nc(c(CC(=O)OC)c4[nH]c(cc5nc(cc1[nH]2)C(C)=C5CC)c(C)c4C(=O)NCCNC(=O)COCC(=O)NCCCOCCOCCOCCCNC(=O)Cc1cccc(C#Cc2cccc(Nc4ncnc5cc(OCCOC)c(OCCOC)cc45)c2)c1)[C@@H](CCC(=O)OC)[C@@H]3C	Not Active	59.2	88.6	Not Active	–
CCCCCCOC(C)c1c(C)c2cc3nc(c(CC(=O)OC)c4[nH]c(cc5nc(cc1[nH]2)C(C)=C5CC)c(C)c4C(=O)NCc1cccc(I)c1)[C@@H](CCC(=O)OC)[C@@H]3C (some centres undefined)	Not Active	–	–	Not Active	–
CCC1=C(C)c2cc3[nH]c(c(C)c3CC)c(-c3ccc(C(=O)NCc4ccc(C#Cc5cccc(Nc6ncnc7cc(OCCOC)c(OCCOC)cc67)c5)cc4)cc3)c3nc(c4c5[nH]c(cc1n2)c(C)c5C(=O)C4)[C@@H](CCC(=O)OC)[C@@H]3C	Not Active	–	> 10000	Not Active	–
